# Source: ChEMBL document CHEMBL3112482, “Nonclassical antifolates, part 5. Benzodiazepine analogs as a new class of DHFR inhibitors: synthesis, antitumor testing and molecular modeling study” (Eur J Med Chem, 2014)
# Legend:
# [1] = biological target: T1, Dihydrofolate reductase (Bos taurus, UniProt P00376); assay: Inhibition of bovine liver DHFR measured for every 1 min of 10 mins
# T1 sequence (P00376 whole entry): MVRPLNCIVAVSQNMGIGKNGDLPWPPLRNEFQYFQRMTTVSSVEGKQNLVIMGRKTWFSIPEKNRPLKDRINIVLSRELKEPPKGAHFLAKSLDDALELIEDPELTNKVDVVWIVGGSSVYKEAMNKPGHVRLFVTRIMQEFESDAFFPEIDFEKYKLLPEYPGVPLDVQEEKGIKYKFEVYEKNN
# [2] = biological target: Dihydrofolate reductase (Bos taurus) (UniProt P00376); assay: Ratio of MTX IC50 to compound IC50 for bovine liver DHFR
# How it was run: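 Bovine liver DHFR in Tris buffer pH 7.5, with dihydrofolate substrate. Final working levels were 0.29 g/l NADPH and 15 U/l DHFR. Absorbance was read at 340 nm at room temperature in kinetic mode every 1 min for 10 min. ΔA/min was taken relative to DMSO control to give % inhibition versus log concentration, from which the IC50 was derived. Methotrexate was the reference.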
compound,measurement,setting,value
Brc1ccc(/C=C2\CCCC3=C(c4ccc(Br)cc4)Nc4ccccc4N=C32)cc1,IC50,[1],65 µM
Cc1cc2c(cc1C)NC(c1ccc(Br)cc1)=C1CCC/C(=C\c3ccc(Br)cc3)C1=N2,IC50,[1],21 µM
COc1ccc(/C=C2\CCCC3=C(c4ccc(OC)c(OC)c4)Nc4cc(C)c(C)cc4N=C32)cc1OC,IC50,[1],0.004 µM
same,Ratio IC50,[2],20
Clc1cc2c(cc1Cl)NC(c1ccc(Br)cc1)=C1CCC/C(=C\c3ccc(Br)cc3)C1=N2,IC50,[1],0.1 µM
Cc1cc2c(cc1C)NC(c1ccc(Cl)cc1)=C1CCC/C(=C\c3ccc(Cl)cc3)C1=N2,IC50,[1],70 µM
